TbMetRS inhib = T. brucei MetRS inhibitors, primary screen, biochemical, luminescence; methionyl-tRNA synthetase (Trypanosoma brucei brucei); purified T. brucei MetRS, ATP depletion, Kinase-Glo luminescence; inhibition, % at 11.9 µM; 0.4% of 360,000 active; AID 624268, 2012;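 active = inhibition above a per-plate cutoff of the control wells' mean inhibition plus 3 SD, cut at about 5.5% in these data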;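 also: 0% = DMSO wells median and 100% = median of wells with control inhibitor compound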
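Assay system: T. brucei methionyl-tRNA synthetase, purified | Medium: HEPES buffer with MgCl2, KCl, DTT, spermine, BSA, pyrophosphatase | Compound: 11.9 µM single point | Incubation: 15 min enzyme-compound preincubation, 2 h reaction, 10 min detection, 25 °C | Measured by: Kinase-Glo luciferase luminescence reporting remaining unconsumed ATP | Measure: % inhibition normalized to control-well medians | Replication: Singlicate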
GRIN3A LBD mod = binders of NR3A ligand-binding domain, primary screen, biophysical, differential scanning fluorimetry, uHTS; 2.5% of 340,000 active; Glutamate receptor ionotropic, NMDA 3A (GRIN3A) ligand-binding domain; AID 1259313, 2017; Tm shift relative to glycine control, % at 25 µM; NR3A LBD differential scanning fluorimetry, Tm shift; 0% = protein alone, 100% = glycine-bound protein;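 active = melting temperature shift of at least 10% of the positive control shift, at one fixed dose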
EBV gp42 block = Epstein-Barr virus gp42 inhibitors, primary screen, biochemical, uHTS, fluorescence polarization | Glycoprotein 42 (Epstein-Barr virus (strain AG876)), Q1HVG2 | Fluorescence polarization binding assay, mP read-out | 0.42% of 220,000 active | AID 1085, 2008 | inhibition, % (tested at 21.74 µM); in the data active = inhibition above about 50%
Target sequence (Q1HVG2 whole entry, looked up): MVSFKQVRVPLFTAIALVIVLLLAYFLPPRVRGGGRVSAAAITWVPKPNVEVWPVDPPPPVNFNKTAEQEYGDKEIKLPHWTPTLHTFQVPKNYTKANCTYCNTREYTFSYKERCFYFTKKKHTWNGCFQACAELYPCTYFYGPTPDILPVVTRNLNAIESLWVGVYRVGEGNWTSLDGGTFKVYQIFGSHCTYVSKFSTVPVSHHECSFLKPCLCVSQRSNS
MPTP inh = mitochondrial permeability transition pore inhibitors, primary screen, biochemical, isolated mouse mitochondria, absorbance. Ca2+ swelling absorbance, 30 min. inhibition, % at 10 µM. 1.4% of 360,000 active. AID 602449, 2012;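 active = inhibition of 50% or more, scaled per plate between neutral and stimulator controls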;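 also: 0% = DMSO wells given calcium and 100% = 1 mM EGTA wells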
CHOP inh = inhibitors of CHOP promoter induction, primary screen, cell-based, unfolded protein response, luciferase reporter | CHO-K1 CHOP-promoter luciferase, tunicamycin-induced, 15-18 h | 3.8% of 220,000 active | inhibition, % at 10 µM;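 active = compounds that reduced the stress-induced luciferase reporter signal by more than about 70% of percent inhibition, limit read from the data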;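 also: 0% = tunicamycin plus vehicle and 100% = wells without tunicamycin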
WT yeast gro inh = growth inhibition of WT strain, primary screen, mitochondrial fusion inhibitor project, WT and mutant strains, chemical genetic; mitochondrial fusion phenotypic screen; inhibition, % at 10 µM; 2.1% of 190,000 active; AID 1362, 2008; in the data active = inhibition above about 58%; tested in S. cerevisiae
* marks the source's active call; other numbers are inactive results; nt = no result given; ! = repeats disagree. The list is not random: actives were taken first. Their share in the collection is about 6.4%.

SMILES	TbMetRS inhib	GRIN3A LBD mod	EBV gp42 block	MPTP inh	CHOP inh	WT yeast gro inh
CCOC(=O)CSc1c(-c2ccccc2)c2cc(Cl)ccc2[nH]c1=O	-0.1	-7.4	-1.8	-7.6	90.7*	2.4
O=C(Nc1nc(-c2ccc(Cl)cc2)cs1)c1cccnc1	-0.3	3.9	-4.5	-1.5	18.4	1.4
CC1=NN(C(N)=S)C(=O)C1N=Nc1ccccc1 (stereo not given)	0.2	-13.2	-0.7	-0.1	-17.3	70.0*
CC(Oc1cccc(Cl)c1)C(=O)Nc1cc(Cl)ccc1N1CCOCC1 (stereo not given)	-0.5	21.1*	nt	0.0	nt	nt
CCN(CC)Cc1c(C(=O)N/N=C/c2cccc3ccccc23)nnn1-c1nonc1N	-0.7	-3.7	nt	0.5	nt	nt
CC(C)Sc1nc2c(c(=O)[nH]c(=O)n2C)n1Cc1ccc(Cl)cc1	-1.0	-4.1	-21.8	1.6	46.7	-13.0
CCN(CC)c1ccc2cc(-c3nnc(-c4ccccc4)o3)c(=O)oc2c1	-0.8	31.6*	21.3	-3.1	-12.8	-14.6
CCOc1ccc(S(=O)(=O)N2CCN(C(=O)c3ccncc3)CC2)cc1	-0.5	-0.5	nt	-0.7	nt	nt
N#CCCn1c(SCC(=O)c2c[nH]c3ccccc23)nc2ccccc21	5.8*	-5.8	-6.0	-0.6	2.2	2.0
COc1ccc(NC(=O)c2cc(-c3ccc(C)c(C)c3O)n[nH]2)cc1Cl	-1.0	24.5*	nt	27.0	nt	nt
CCOc1ccc(NC(=O)Nc2ccc3c(c2)nnn3C)cc1	-2.3	16.4*	-17.1	0.1	22.2	15.5
CC(=O)Nc1ccc(NC(=O)c2cc(-c3ccc(C)c(C)c3O)n[nH]2)cc1	-1.3	39.0*	nt	0.7	nt	nt
CCSc1nnc(NC(=O)CSc2sc3c(O)cc(=O)[nH]c3c2C#N)s1	0.1	2.5	nt	-0.1	nt	nt
COCCN=c1scc(-c2cccs2)n1/N=C/c1ccc(O)c(O)c1O	-0.2	-0.3	16.6	8.1	-150.3	2.8
C#CCn1c(=NC(=O)CN2C(=O)CCC2=O)sc2cc(S(N)(=O)=O)ccc21	-0.6	-2.4	-6.2	-1.7	27.1	-12.3
COc1ccc(Nc2c3c(nc4c(-c5ccccc5)c(C)nn24)CCC3)cc1	-0.8	-0.5	-6.7	1.2	18.9	62.5*
O=C(O)CCNC(=O)/C(=C/C=C/c1ccccc1)NC(=O)c1ccccc1	-0.2	0.2	-12.2	0.1	73.8*	6.6
O=C(O)c1cccc(-n2cc(-c3cccc(C(F)(F)F)c3)cn2)c1	-0.5	3.2	nt	2.0	nt	nt
COc1cccc(OCC(=O)NNC(=O)C(=O)Nc2cccc(C)c2)c1	-0.1	-3.2	nt	1.2	nt	nt
COc1ccccc1C1(CCNS(=O)(=O)c2ccc(C)cc2)CCOC(C(C)C)C1 (stereo not given)	-0.5	-12.2	8.5	1.1	13.9	59.1*
CCOc1ccc(S(=O)(=O)Nc2cccc(Cl)c2)cc1	0.3	-7.7	nt	5.7	nt	nt
O=C(Nc1ccc(Nc2ccccc2)cc1)c1ccc(Cl)cc1[N+](=O)[O-]	0.3	11.8*	nt	7.4	nt	nt
Cc1ccc(NC(=S)N/N=C/c2ccc(Cl)c([N+](=O)[O-])c2)cc1	-0.7	21.6*	-23.6	3.1	79.8*	4.9
Cc1cccc(-c2cc(C(=O)NCc3ccccn3)c3ccccc3n2)c1	0.5	15.9*	5.6	-2.4	11.3	0.7
COc1cccc(C(=O)/C=C/Nc2ccc(NC(C)=O)cc2)c1	-0.1	7.1	-0.6	-1.5	-16.4	-2.3
CC1C/C(=N/NC(=O)c2ccc(CSc3nc4ccccc4[nH]3)cc2)CC(C)(C)C1 (stereo not given)	-0.2	-6.5	-9.3	1.5	75.3*	-15.3
C#CC(CC)(CC)NC(=O)Nc1ccccc1C(=O)OC	-0.6	-1.1	-11.4	1.5	6.8	4.1
CCOC(=O)c1c(C)c(C(=O)N2CCN(C(=O)c3ccco3)CC2)c(C)n1C	-1.1	-0.1	-16.5	-2.1	4.5	13.8
CCOC(=O)c1c(C)[nH]c(C)c1S(=O)(=O)N(C)CC(=O)NCc1cccc(C)c1	0.5	-9.0	nt	0.2	nt	nt

Screening results deposited in PubChem by several laboratories.
